Measurements published in ChEMBL document CHEMBL2069306, “Sequences in the HSP90 promoter form G-quadruplex structures with selectivity for disubstituted phenyl bis-oxazole derivatives” (Bioorg Med Chem Lett, 2012).

Columns and labels:
Nucleic Acid [1] = experiment: Binding affinity to human G4 telomeric quadruplex DNA assessed as change in melting temperature at 1 uM by FRET melting assay; assay type: nucleic-acid assay
In short: (§1)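 FAM/TAMRA dual-labelled oligonucleotides diluted to 400 nM in 60 mM potassium cacodylate pH 7.4. Annealed at 95 °C for 10 min, then cooled to RT over 3–3.5 h. Compound diluted from a 1 mM stock (10% DMSO/90% 1 mM HCl) to 2× in buffer and mixed 1:1 with DNA. Fluorescence read every 0.5 °C over 30–100 °C with a 30 s hold. ΔTm from curve fitting; triplicate.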

Nucleic Acid [2] = experiment: Binding affinity to HSP90B quadruplex DNA assessed as change in melting temperature at 1 uM by FRET melting assay; assay type: nucleic-acid assay; settings: Homo sapiens; in short: as §1
Nucleic Acid [3] = experiment: Binding affinity to HSP90A quadruplex DNA assessed as change in melting temperature at 2 uM by FRET melting assay; assay type: nucleic-acid assay; settings: Homo sapiens; in short: as §1
Nucleic Acid [4] = experiment: Binding affinity to human G4 telomeric quadruplex DNA assessed as change in melting temperature at 2 uM by FRET melting assay; assay type: nucleic-acid assay; in short: as §1
Nucleic Acid [5] = experiment: Binding affinity to HSP90B quadruplex DNA assessed as change in melting temperature at 2 uM by FRET melting assay; assay type: nucleic-acid assay; settings: Homo sapiens; in short: as §1
Nucleic Acid [6] = experiment: Binding affinity to double stranded DNA assessed as change in melting temperature at 2 uM by FRET melting assay; assay type: nucleic-acid assay; in short: as §1
Nucleic Acid [7] = experiment: Binding affinity to HSP90A quadruplex DNA assessed as change in melting temperature at 1 uM by FRET melting assay; assay type: nucleic-acid assay; settings: Homo sapiens; in short: as §1
Nucleic Acid [8] = experiment: Binding affinity to double stranded DNA assessed as change in melting temperature at 1 uM by FRET melting assay; assay type: nucleic-acid assay; in short: as §1
Nucleic Acid [9] = experiment: Binding affinity to human 21-mer telomeric quadruplex F21T DNA assessed as change in melting temperature at 2 uM by FRET melting assay; assay type: nucleic-acid assay; in short: as §1
Nucleic Acid [10] = experiment: Binding affinity to k-ras quadruplex DNA assessed as change in melting temperature at 2 uM by FRET melting assay; assay type: nucleic-acid assay; settings: Homo sapiens; in short: as §1
Nucleic Acid [11] = experiment: Binding affinity to c-kit2 quadruplex DNA assessed as change in melting temperature at 2 uM by FRET melting assay; assay type: nucleic-acid assay; settings: Homo sapiens; in short: as §1
A549 = experiment: Antiproliferative activity against human A549 cells after 96 hrs by neubauer haemocytometer analysis; assay type: functional, cell-based; settings: in the assay text read “sulforhodamine B assay” for “neubauer haemocytometer analysis”
In short: (§2)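 Cancer lines seeded at 1000–4000 cells/well and WI38 fibroblasts at 6000/well, then grown 24 h. Compound added over a concentration range for 96 h. Cells fixed with 10% TCA (30 min, 4 °C), stained with 0.4% sulforhodamine B (15 min, RT), dye solubilized in 10 mM Tris base, A540 read. Normalized to untreated cells; IC50 interpolated at 50% absorbance. Triplicate.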

MIA PaCa-2 = experiment: Antiproliferative activity against human MIAPaCa2 cells after 96 hrs by neubauer haemocytometer analysis; assay type: functional, cell-based; settings: in the assay text read “sulforhodamine B assay” for “neubauer haemocytometer analysis”; in short: as §2
duplex DNA [12] = experiment: Binding affinity to duplex DNA assessed as change in melting temperature at 3 uM by FRET melting assay; settings: Homo sapiens
MCF7 = experiment: Antiproliferative activity against human MCF7 cells after 96 hrs by neubauer haemocytometer analysis; assay type: functional, cell-based; settings: in the assay text read “sulforhodamine B assay” for “neubauer haemocytometer analysis”; in short: as §2
WI-38 = experiment: Antiproliferative activity against human WI38 cells after 96 hrs by neubauer haemocytometer analysis; assay type: cell-based; settings: in the assay text read “sulforhodamine B assay” for “neubauer haemocytometer analysis”; in short: as §2
Nucleic Acid [13] = experiment: Binding affinity to c-kit2 quadruplex DNA assessed as change in melting temperature at 1 uM by FRET melting assay; assay type: nucleic-acid assay; settings: Homo sapiens; in short: as §1
duplex DNA [14] = experiment: Binding affinity to duplex DNA assessed as change in melting temperature at 3 uM by FRET melting assay; settings: Homo sapiens; remark: listed apart in the source
[15] = Antiproliferative activity against human 786-O cells after 96 hrs by neubauer haemocytometer analysis; assay type: functional, cell-based; settings: 786-0; in the assay text read “sulforhodamine B assay” for “neubauer haemocytometer analysis”; in short: as §2
Nucleic Acid [16] = experiment: Binding affinity to k-ras quadruplex DNA assessed as change in melting temperature at 1 uM by FRET melting assay; assay type: nucleic-acid assay; settings: Homo sapiens; in short: as §1
Nucleic Acid [17] = experiment: Binding affinity to human 21-mer telomeric quadruplex F21T DNA assessed as change in melting temperature at 1 uM by FRET melting assay; assay type: nucleic-acid assay; in short: as §1
[18] = Antiproliferative activity against human RCC4 cells after 96 hrs by neubauer haemocytometer analysis; assay type: functional, cell-based; settings: in the assay text read “sulforhodamine B assay” for “neubauer haemocytometer analysis”; in short: as §2
duplex DNA [19] = experiment: Binding affinity to duplex DNA assessed as change in melting temperature at 3 uM by FRET melting assay; settings: Homo sapiens; remark: listed apart in the source

Compound	ΔTm (Nucleic Acid [1]) [°C]	ΔTm (Nucleic Acid [2]) [°C]	ΔTm (Nucleic Acid [3]) [°C]	ΔTm (Nucleic Acid [4]) [°C]	ΔTm (Nucleic Acid [5]) [°C]	ΔTm (Nucleic Acid [6]) [°C]	ΔTm (Nucleic Acid [7]) [°C]	ΔTm (Nucleic Acid [8]) [°C]	further results
c1cc(-c2cnc(-c3cccc(CN4CCCCC4)c3)o2)cc(-c2cnc(-c3cccc(CN4CCCCC4)c3)o2)c1	< 2	3	8	< 2	6	1	5	1	
c1cc(-c2cnc(-c3ccc(CN4CCCCCC4)cc3)o2)cc(-c2cnc(-c3ccc(CN4CCCCCC4)cc3)o2)c1	3	9	9	7	11	1	8	1	
c1cc(-c2cnc(-c3ccc(OCCN4CCCC4)cc3)o2)cc(-c2cnc(-c3ccc(OCCN4CCCC4)cc3)o2)c1	< 2	2	14	< 2	6	0	7	0	
c1cc(-c2cnc(-c3ccc(OCCCCN4CCCC4)cc3)o2)cc(-c2cnc(-c3ccc(OCCCCN4CCCC4)cc3)o2)c1	2	2	19	15	5	0	5	0	
CN1CCN(CCc2ccc(-c3ncc(-c4ccc(-c5cnc(-c6ccc(CCN7CCN(C)CC7)cc6)o5)cc4)o3)cc2)CC1			< 5		< 5				ΔTm (Nucleic Acid [9]): < 5 °C; ΔTm (Nucleic Acid [10]): < 5 °C; ΔTm (Nucleic Acid [11]): < 5 °C
c1cc(-c2cnc(-c3ccc(CN4CCOCC4)cc3)o2)cc(-c2cnc(-c3ccc(CN4CCOCC4)cc3)o2)c1	< 2	5	6	2	6	0	6	0	
CN1CCN(Cc2ccc(-c3ncc(-c4cccc(-c5cnc(-c6ccc(CN7CCN(C)CC7)cc6)o5)c4)o3)cc2)CC1	< 2	3	16	2	12	0	7	0	
CC(C)N(Cc1ccc(-c2ncc(-c3cccc(-c4cnc(-c5ccc(CN(C(C)C)C(C)C)cc5)o4)c3)o2)cc1)C(C)C	< 2	8	8	2	9	1	8	1	
CN1CCN(CCc2ccc(-c3ncc(-c4cccc(-c5cnc(-c6ccc(CCN7CCN(C)CC7)cc6)o5)c4)o3)cc2)CC1	< 2	2	23	2	7	0	14	0	IC50 (A549): 1.02 µmol; IC50 (MIA PaCa-2): 1.25 µmol; ΔTm (duplex DNA [12]): < 1 °C; IC50 (MCF7): 1.32 µmol; IC50 (WI-38): 2.59 µmol; ΔTm (Nucleic Acid [13]): < 2 °C; ΔTm (duplex DNA [14]): < 1 °C; ΔTm (Nucleic Acid [9]): 2 °C; IC50 [15]: 1.33 µmol; ΔTm (Nucleic Acid [16]): 7 °C; ΔTm (Nucleic Acid [17]): < 2 °C; IC50 [18]: 0.94 µmol; ΔTm (duplex DNA [19]): < 1 °C; ΔTm (Nucleic Acid [10]): 17 °C; ΔTm (Nucleic Acid [11]): 2 °C
c1cc(-c2cnc(-c3ccc(OCCCN4CCCC4)cc3)o2)cc(-c2cnc(-c3ccc(OCCCN4CCCC4)cc3)o2)c1	< 2	2	14	< 2	6	0	7	0	
c1cc(-c2cnc(-c3ccc(CN4CCCC4)cc3)o2)cc(-c2cnc(-c3ccc(CN4CCCC4)cc3)o2)c1	2	2	14	6	4	0	7	0	
